Experimental data taken from the array DNA melting data of Ke et al. (doi:10.1101/2024.01.08.574731).

Columns and labels:
[1] = folding enthalpy; higher = less favourable; fluorescence melt of hairpins on a sequencing array, two-state fit; conditions: sodium 0.088 M
Method in brief: (§1)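 Bootstrapped two-state fits yielded melting temperature and folding enthalpy for library hairpins. Cy3 fluorescence, with annealed Cy3 and quencher oligos, was imaged on a sequenced MiSeq flow cell in 50 mM Na-HEPES pH 8.0, 25 mM NaCl in 2.5 °C steps up to 60 °C, and normalised to pre-quench Cy3 and to control constructs. Four replicates were combined by inverse variance, and fitted temperatures were raised by 9.35 °C to match UV melts.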

[2] = melting temperature; fluorescence melt of hairpins on a sequencing array, two-state fit, raised by 9.35 °C to match UV melts; conditions: sodium 0.088 M
Method in brief: as §1

| Sequence | folding enthalpy [1] | Tm [2] |
| --- | --- | --- |
| GCGTTGCGAAAGCCCCGC (((..((....))..))) | -18.2 kcal/mol | 48.3 °C |
| GCGTTGCGAAAGCTAGGC ((.(.((....)).).)) | -19.2 kcal/mol | 48.9 °C |
| GCGTTGCGAAAGCTTCGC (((..((....))..))) | -14.3 kcal/mol | 64 °C |
| GCGTTGGTACGC ((((....)))) | -20.9 kcal/mol | 51.3 °C |
| GCGTTGTAACGC ((((....)))) | -27.4 kcal/mol | 56.8 °C |
| GCGTTGTCGAAAGACCGC (((..(((....)))))) | -27.1 kcal/mol | 50.6 °C |
| GCGTTTCGAAAGAATCGC (((.(((....))).))) | -46 kcal/mol | 53.5 °C |
| GCGTTTGGAAACAAACGC (((((((....))))))) | -41.4 kcal/mol | 67.7 °C |
| GCGTTTGGACGC ((((....)))) | -19.2 kcal/mol | 54.2 °C |
| GCTAAAACGAAAGTTAGC (((..(((....)))))) | -27.8 kcal/mol | 40.1 °C |
| GCTAAACGAAAGTTAGC (((.(((....)))))) | -26.6 kcal/mol | 48.3 °C |
| GCTAAACGAAAGTTGAGC (((.(((....))).))) | -31.8 kcal/mol | 50.8 °C |
| GCTAACCGAAAGGTCAGC (((.(((....))).))) | -29.7 kcal/mol | 49.7 °C |
| GCTAACCGAAAGGTGAGC (((.(((....))).))) | -32.1 kcal/mol | 59.7 °C |
| GCTAACGAAAGTTAAAGC ((((((....)))..))) | -18.5 kcal/mol | 36.7 °C |
| GCTAACGAAAGTTAGAGC ((((((....)))..))) | -16.1 kcal/mol | 45.8 °C |
| GCTAACGAAAGTTGAAGC ((((((....)))..))) | -15.2 kcal/mol | 34.6 °C |
| GCTAACGGAAACGCTAGC ((((.((....)).)))) | -33.9 kcal/mol | 44.8 °C |
| GCTAACTCGAAAGAGAGC (((..(((....)))))) | -16.5 kcal/mol | 32 °C |
| GCTAAGCGAAAGCATTGC ((.(.((....)).).)) | -19.9 kcal/mol | 36.2 °C |
| GCTAAGCGAAAGCCCAGC (((..((....))..))) | -16.8 kcal/mol | 34.5 °C |
| GCTAAGCGAAAGCCTAGC ((((.((....)).)))) | -21.9 kcal/mol | 49.1 °C |
| GCTAAGCGAAAGCGTAGC ((((.((....)).)))) | -20.3 kcal/mol | 61.5 °C |

| Sequence | folding enthalpy [1] | Tm [2] |
| --- | --- | --- |
| GCTAAGCGAAAGCTAGGC ((..(((....)))..)) | -17.6 kcal/mol | 47.4 °C |
| GCTAAGCGAAAGCTTTGC ((.((((....)))).)) | -30.6 kcal/mol | 59.5 °C |
| GCTAAGGGAAACCTTAGC (((((((....))))))) | -40.7 kcal/mol | 59.8 °C |
| GCTAATGAAAATTAGC ((((((....)))))) | -31.7 kcal/mol | 50 °C |
| GCTAATGGAAACGTTAGC (((((.(....).))))) | -29.7 kcal/mol | 43.9 °C |
| GCTACACGAAAGTGAGC (((.(((....)))))) | -19.2 kcal/mol | 49.4 °C |
| GCTACACGAAAGTGCAGC (((.(((....))).))) | -42.1 kcal/mol | 53.1 °C |
| GCTACCGCGAAAGCGAGC (((..(((....)))))) | -11.5 kcal/mol | 35.9 °C |
| GCTACCGGAAACGGTGGC ((.((((....)))).)) | -33.8 kcal/mol | 60 °C |
| GCTACGCGAAAGCAAAGC (((..((....))..))) | -13.2 kcal/mol | 44.1 °C |
| GCTACGCGAAAGCATTGC ((.(.((....)).).)) | -12.7 kcal/mol | 38.7 °C |
| GCTACGCGAAAGCCGAGC (((..((....))..))) | -15.6 kcal/mol | 43.4 °C |
| GCTACGCGAAAGCCTTGC ((.(.((....)).).)) | -9.85 kcal/mol | 29.6 °C |
| GCTACGCGAAAGCGCAGC (((.(((....))).))) | -32.5 kcal/mol | 55.7 °C |
| GCTACGCGAAAGCTGAGC (((..((....))..))) | -15.2 kcal/mol | 46.2 °C |
| GCTACGCGAAAGCTTGGC ((.(.((....)).).)) | -17.4 kcal/mol | 41.1 °C |
| GCTACGCGAAAGCTTTGC ((.(.((....)).).)) | -13 kcal/mol | 36.7 °C |
| GCTACGGAAACGTAGC ((((((....)))))) | -42 kcal/mol | 66.5 °C |
| GCTACGGGAAACCGCAAC (.(.(((....))).).) | -9.56 kcal/mol | 24.1 °C |
| GCTACGTCGAAAGACAGC (((..(((....)))))) | -16.2 kcal/mol | 36.4 °C |
| GCTACTGCGAAAGCAAGC (((..(((....)))))) | -11.4 kcal/mol | 34.7 °C |
| GCTACTGGAAACAATAGC ((((.((....)).)))) | -18.5 kcal/mol | 31.3 °C |
| GCTACTGGAAACAGTAAC (.(((((....))))).) | -16 kcal/mol | 31.5 °C |

| Sequence | folding enthalpy [1] | Tm [2] |
| --- | --- | --- |
| GCTACTGGAAACAGTAGC (((((((....))))))) | -44.5 kcal/mol | 64 °C |
| GCTACTGGAAACGGTAGC (((((.(....).))))) | -37.5 kcal/mol | 50.2 °C |
| GCTAGACGAAAGTCAGC (((.(((....)))))) | -23.1 kcal/mol | 54.2 °C |
| GCTAGAGCGAAAGCTAGC (((..(((....)))))) | -21.7 kcal/mol | 47.4 °C |
| GCTAGAGGAAACTCTAAC (.(((((....))))).) | -9.45 kcal/mol | 24.8 °C |
| GCTAGCCGAAAGGCAAGC (((.(((....))).))) | -27 kcal/mol | 60 °C |
| GCTAGCCGAAAGGCAGC (((.(((....)))))) | -21.7 kcal/mol | 58.1 °C |
| GCTAGCGAAAGCTAAGC ((((((....))).))) | -22.4 kcal/mol | 54.6 °C |
| GCTAGCGAAAGCTCGAGC ((((((....)))..))) | -14.6 kcal/mol | 35.6 °C |
| GCTAGCGAAAGCTGTAGC ((((((....)))..))) | -21.3 kcal/mol | 43.1 °C |
| GCTAGCTCGAAAGAGAGC (((..(((....)))))) | -12.2 kcal/mol | 30.4 °C |
| GCTAGGAAACTAGC (((((....))))) | -25.6 kcal/mol | 50.8 °C |
| GCTAGGCGAAAGCCACGC ((..(((....)))..)) | -14.3 kcal/mol | 41.5 °C |
| GCTAGGCGAAAGCCCCGC ((..(((....)))..)) | -7.78 kcal/mol | 32.6 °C |
| GCTAGGCGAAAGCCCGGC ((..(((....)))..)) | -16.9 kcal/mol | 45.6 °C |
| GCTAGGCGAAAGCCGCGC ((..(((....)))..)) | -16.9 kcal/mol | 62 °C |
| GCTAGGCGAAAGCCGGGC ((..(((....)))..)) | -16 kcal/mol | 60 °C |
| GCTAGGCGAAAGCCGTGC ((..(((....)))..)) | -13.9 kcal/mol | 57.7 °C |
| GCTAGGCGAAAGCCTCGC ((.((((....)))).)) | -17.8 kcal/mol | 58.9 °C |
| GCTAGGCGAAAGCGAAGC (((..((....))..))) | -15.8 kcal/mol | 35.3 °C |
| GCTAGGCGAAAGCGTCGC ((.(.((....)).).)) | -14.3 kcal/mol | 40.3 °C |
| GCTAGGCGAAAGCTTGGC ((.(.((....)).).)) | -20.6 kcal/mol | 45.2 °C |
| GCTAGGCGAAAGCTTTGC ((.(.((....)).).)) | -17.6 kcal/mol | 42.3 °C |

| Sequence | folding enthalpy [1] | Tm [2] |
| --- | --- | --- |
| GCTAGGGGAAACCCTGGC ((.((((....)))).)) | -36.9 kcal/mol | 53.4 °C |
| GCTAGGGGAAACCTTAGC ((((.((....)).)))) | -33.7 kcal/mol | 44.5 °C |
| GCTAGGGGAAACTCTGGC ((.((.(....).)).)) | -23.9 kcal/mol | 32.9 °C |
| GCTAGGTCGAAAGACAGC (((..(((....)))))) | -18.1 kcal/mol | 39.6 °C |
| GCTAGTCGAAAGACCAGC (((.(((....))).))) | -26.6 kcal/mol | 47.3 °C |
| GCTAGTGCGAAAGCAAGC (((..(((....)))))) | -12.3 kcal/mol | 39 °C |
| GCTAGTGGAAACATTAGC ((((.((....)).)))) | -28.3 kcal/mol | 42.7 °C |
| GCTATACCGAAAGGTAGC (((..(((....)))))) | -17 kcal/mol | 40 °C |
| GCTATACGAAAGTAAGC (((.(((....)))))) | -22.3 kcal/mol | 40.6 °C |
| GCTATAGCGAAAGCTAGC (((..(((....)))))) | -18 kcal/mol | 44.6 °C |
| GCTATAGGAAACTATGGC ((.((((....)))).)) | -28.6 kcal/mol | 41.7 °C |
| GCTATCACGAAAGTGAGC (((..(((....)))))) | -14.1 kcal/mol | 36.1 °C |
| GCTATCCGAAAGGAAAGC (((.(((....))).))) | -31.4 kcal/mol | 49 °C |
| GCTATCGAAAGATAGAGC ((((((....)))..))) | -23.4 kcal/mol | 42.7 °C |
| GCTATCGAAAGATCAAGC ((((((....)))..))) | -18.3 kcal/mol | 30.8 °C |
| GCTATCGAAAGATGGAGC ((((((....)))..))) | -15.9 kcal/mol | 33.6 °C |
| GCTATCGAAAGATTCAGC ((((((....)))..))) | -11.6 kcal/mol | 29.6 °C |
| GCTATGCCGAAAGGCAGC (((..(((....)))))) | -12.1 kcal/mol | 40.2 °C |
| GCTATGCGAAAGCAAAGC (((.(((....))).))) | -36 kcal/mol | 51.6 °C |
| GCTATGCGAAAGCACAGC (((.(((....))).))) | -39.7 kcal/mol | 48.7 °C |
| GCTATGCGAAAGCATCGC ((.((((....)))).)) | -22.5 kcal/mol | 55.3 °C |
| GCTATGCGAAAGCCTTGC ((.(.((....)).).)) | -12.7 kcal/mol | 30 °C |
